# In ChEMBL document CHEMBL5724801, “EUbOPEN Chemogenomics Library - Multiplex” (2024):
# Several values for one entry are separate records, joined by “and”; a condition that tells them apart may be missing. Equal entries are not always repeated.
# System: U2OS
# Assay: Multiplex assay against U2OS
# Format: toxicity, cell-based
# Settings: human
# How it was run: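 Phenotypes for tubulin, mitochondrial mass and membrane permeability are expressed as per cents of healthy-nucleus cells. Cells were stained live at seeding with Hoechst33342, BioTracker Green Microtubule Cytoskeleton Dye, MitoTracker Red and Annexin V Alexa Fluor 680, then imaged after compound addition on a CQ1 microscope at 37°C and 5% CO2. Machine-learning gating in CellPathfinder separated Hoechst high-intensity objects from normal cells, divided normal cells by nuclear state (healthy, pyknosed, fragmented) and divided pyknosed cells into mitotic or apoptotic.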
# [1] = 12 h, 1 µM, compound concentration 1 uM
# [2] = 12 h, 10 µM, compound concentration 10 uM
# [3] = 24 h, 1 µM, compound concentration 1 uM
# [4] = 24 h, 10 µM, compound concentration 10 uM
# [5] = 48 h, 1 µM, compound concentration 1 uM
# [6] = 48 h, 10 µM, compound concentration 10 uM
smiles,measurement,setting,value
Cl.Clc1ccc2nsnc2c1NC1=NCCN1 [TIZANIDINE HYDROCHLORIDE],Population Apoptotic (%),[1],82% and 85%
same,Population Fragmented Nuclei (%),[1],20% and 10%
same,Population Healthy Nuclei (%),[1],73% and 78%
same,Population Hoechst High Intensity Objects (%),[1],2% and 1%
same,Population Membrane Permeable-Phenotype (%),[1],6% and 3%
same,Population Mitochondria Different-Phenotype (%),[1],1% and 2%
same,Population Mitotic Cells (%),[1],17% and 14%
same,Population Normal (%),[1],97% and 98%
same,Population Pyknosed Nuclei (%),[1],5% and 10%
same,Population Tubulin-Different-Phenotype (%),[1],2% and 3%
same,Total Cell Count,[1],306 and 140
same,Population Apoptotic (%),[2],77% and 90%
same,Population Fragmented Nuclei (%),[2],31% and 22%
same,Population Healthy Nuclei (%),[2],61% and 66%
same,Population Hoechst High Intensity Objects (%),[2],2%
same,Population Membrane Permeable-Phenotype (%),[2],7% and 14%
same,Population Mitochondria Different-Phenotype (%),[2],2% and 7%
same,Population Mitotic Cells (%),[2],22% and 10%
same,Population Normal (%),[2],97%
same,Population Pyknosed Nuclei (%),[2],6% and 10%
same,Total Cell Count,[2],280 and 98
same,Population Apoptotic (%),[3],90% and 89%
same,Population Fragmented Nuclei (%),[3],19% and 15%
same,Population Healthy Nuclei (%),[3],72% and 73%
same,Population Hoechst High Intensity Objects (%),[3],0% and 4%
same,Population Membrane Permeable-Phenotype (%),[3],4% and 7%
same,Population Mitochondria Different-Phenotype (%),[3],2% and 4%
same,Population Mitotic Cells (%),[3],9% and 10%
same,Population Normal (%),[3],99% and 95%
same,Population Pyknosed Nuclei (%),[3],8% and 11%
same,Population Tubulin-Different-Phenotype (%),[3],5% and 6%
same,Total Cell Count,[3],381 and 172
same,Population Apoptotic (%),[4],65% and 86%
same,Population Fragmented Nuclei (%),[4],29% and 25%
same,Population Healthy Nuclei (%),[4],62% and 61%
same,Population Hoechst High Intensity Objects (%),[4],2%
same,Population Membrane Permeable-Phenotype (%),[4],4% and 12%
same,Population Mitochondria Different-Phenotype (%),[4],1% and 7%
same,Population Mitotic Cells (%),[4],34% and 13%
same,Population Normal (%),[4],97%
same,Population Pyknosed Nuclei (%),[4],8% and 13%
same,Population Tubulin-Different-Phenotype (%),[4],1% and 11%
same,Total Cell Count,[4],327 and 118
same,Population Apoptotic (%),[5],86% and 90%
same,Population Fragmented Nuclei (%),[5],11% and 17%
same,Population Healthy Nuclei (%),[5],80% and 74%
same,Population Hoechst High Intensity Objects (%),[5],1% and 3%
same,Population Membrane Permeable-Phenotype (%),[5],2% and 5%
same,Population Mitochondria Different-Phenotype (%),[5],1% and 2%
same,Population Mitotic Cells (%),[5],13% and 9%
same,Population Normal (%),[5],98% and 96%
same,Population Pyknosed Nuclei (%),[5],7% and 8%
same,Population Tubulin-Different-Phenotype (%),[5],2% and 3%
same,Total Cell Count,[5],512 and 260
same,Population Apoptotic (%),[6],93% and 76%
same,Population Fragmented Nuclei (%),[6],18% and 22%
same,Population Healthy Nuclei (%),[6],75% and 65%
same,Population Hoechst High Intensity Objects (%),[6],2% and 4%
same,Population Membrane Permeable-Phenotype (%),[6],5% and 15%
same,Population Mitochondria Different-Phenotype (%),[6],1% and 5%
same,Population Normal (%),[6],97% and 95%
same,Population Pyknosed Nuclei (%),[6],6% and 11%
same,Population Tubulin-Different-Phenotype (%),[6],3% and 7%
CCCC(CCC)C(=O)O [VALPROIC ACID],Population Apoptotic (%),[1],72% and 66%
same,Population Fragmented Nuclei (%),[1],28% and 14%
same,Population Healthy Nuclei (%),[1],63% and 77%
same,Population Hoechst High Intensity Objects (%),[1],6% and 2%
same,Population Membrane Permeable-Phenotype (%),[1],9% and 8%
same,Population Mitochondria Different-Phenotype (%),[1],7% and 3%
same,Population Mitotic Cells (%),[1],27% and 33%
same,Population Normal (%),[1],93% and 97%
same,Population Pyknosed Nuclei (%),[1],8%
same,Population Tubulin-Different-Phenotype (%),[1],8% and 6%
same,Population Apoptotic (%),[2],77% and 85%
same,Population Fragmented Nuclei (%),[2],30% and 21%
same,Population Healthy Nuclei (%),[2],66% and 70%
same,Population Hoechst High Intensity Objects (%),[2],4% and 0%
same,Population Membrane Permeable-Phenotype (%),[2],6% and 4%
same,Population Mitochondria Different-Phenotype (%),[2],3% and 4%
same,Population Mitotic Cells (%),[2],22% and 14%
same,Population Normal (%),[2],95% and 100%
same,Population Pyknosed Nuclei (%),[2],3% and 7%
same,Population Tubulin-Different-Phenotype (%),[2],4%
same,Population Apoptotic (%),[3],84% and 100%
same,Population Fragmented Nuclei (%),[3],24% and 17%
same,Population Healthy Nuclei (%),[3],66% and 74%
same,Population Hoechst High Intensity Objects (%),[3],6% and 3%
same,Population Membrane Permeable-Phenotype (%),[3],9%
same,Population Mitochondria Different-Phenotype (%),[3],6% and 2%
same,Population Mitotic Cells (%),[3],16% and 0%
same,Population Normal (%),[3],93% and 96%
same,Population Pyknosed Nuclei (%),[3],8%
same,Population Tubulin-Different-Phenotype (%),[3],9% and 7%
same,Population Apoptotic (%),[4],83% and 100%
same,Population Fragmented Nuclei (%),[4],25% and 17%
same,Population Healthy Nuclei (%),[4],71% and 78%
same,Population Hoechst High Intensity Objects (%),[4],2% and 0%
same,Population Membrane Permeable-Phenotype (%),[4],4% and 8%
same,Population Mitochondria Different-Phenotype (%),[4],3% and 4%
same,Population Mitotic Cells (%),[4],16% and 0%
same,Population Normal (%),[4],97% and 100%
same,Population Pyknosed Nuclei (%),[4],3% and 4%
same,Population Tubulin-Different-Phenotype (%),[4],3% and 5%
same,Population Apoptotic (%),[5],76% and 91%
same,Population Fragmented Nuclei (%),[5],20% and 16%
same,Population Healthy Nuclei (%),[5],69% and 72%
same,Population Hoechst High Intensity Objects (%),[5],3%
same,Population Membrane Permeable-Phenotype (%),[5],7% and 8%
same,Population Mitochondria Different-Phenotype (%),[5],5%
same,Population Mitotic Cells (%),[5],23% and 8%
same,Population Normal (%),[5],96%
same,Population Pyknosed Nuclei (%),[5],9% and 11%
same,Population Tubulin-Different-Phenotype (%),[5],5% and 6%
same,Population Apoptotic (%),[6],91% and 93%
same,Population Fragmented Nuclei (%),[6],20%
same,Population Healthy Nuclei (%),[6],71%
same,Population Hoechst High Intensity Objects (%),[6],2% and 1%
same,Population Membrane Permeable-Phenotype (%),[6],3% and 9%
same,Population Mitochondria Different-Phenotype (%),[6],2%
same,Population Mitotic Cells (%),[6],8% and 6%
same,Population Normal (%),[6],97% and 98%
same,Population Pyknosed Nuclei (%),[6],7%
same,Population Tubulin-Different-Phenotype (%),[6],1% and 4%
